Bioassay records: PubChem, The Scripps Research Institute Molecular Screening Center
Shown are actives, neighbours in structure and some others; about 1.9% of the full set was active somewhere.
NPY1 pot ag: NPY-Y1 receptor potentiators or agonists, primary screen, cell-based. activation, % at 3.6 µM. Neuropeptide Y receptor type 1 (Homo sapiens), P25929. NPY-Y1 expressing cells, potentiator/agonist activation. 220,000 compounds, 0.37% hits; in the data active means activation above about 33%, passing the limit was not always enough;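 further: cells stimulated with NPY at EC10 then isoproterenol at EC100; 0% = low agonist plus stimulus and 100% = saturating agonist plus stimulus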
NPY2 pot ag: NPY-Y2 potentiators or agonists, primary screen, cell-based. AID 1359, 2008. activation, % at 3.6 µM. 220,000 compounds, 0.45% hits. Neuropeptide Y receptor type 2 (Homo sapiens), P49146. cells expressing NPY-Y2, potentiator/agonist read-out; in the data active means activation above about 27%;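 further: cells stimulated with NPY near EC25 plus isoproterenol at EC100; 0% = vehicle plus submaximal agonist and 100% = vehicle plus saturating agonist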
Target sequence (P49146 whole entry, looked up): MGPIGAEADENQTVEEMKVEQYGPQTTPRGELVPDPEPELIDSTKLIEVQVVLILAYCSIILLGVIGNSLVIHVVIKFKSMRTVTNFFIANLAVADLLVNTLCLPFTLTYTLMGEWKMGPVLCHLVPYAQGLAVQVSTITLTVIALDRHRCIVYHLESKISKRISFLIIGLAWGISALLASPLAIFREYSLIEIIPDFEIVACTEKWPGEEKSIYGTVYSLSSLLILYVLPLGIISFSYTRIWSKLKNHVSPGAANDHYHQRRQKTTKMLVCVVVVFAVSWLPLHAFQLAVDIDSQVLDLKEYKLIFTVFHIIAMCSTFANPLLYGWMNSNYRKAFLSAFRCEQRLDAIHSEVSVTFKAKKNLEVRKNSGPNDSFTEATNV
NPY-Y1 antag: NPY-Y1 receptor antagonists, primary screen, cell-based; 200,000 compounds, 1% hits; inhibition, % at 3.6 µM; Neuropeptide Y receptor type 1 (Homo sapiens), P25929; HEK293-CNG Y1 cells, membrane potential fluorescence; NPY at EC95, then isoproterenol; AID 1040, 2008;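 active means inhibition above the campaign mean inhibition of all tested compounds plus 3 SD, cut at about 20% in these data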;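 further: 0% = DMSO wells given NPY plus isoproterenol and 100% = isoproterenol alone without NPY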
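System: HEK293 cells with Y1 receptor plus CNG channel / Probe or stimulus: NPY 25 nM then isoproterenol 1 µM plus Ro 20-1724 25 µM / Compound: one concentration, 3.6 µM, in 0.4% DMSO / Schedule: compound incubation 1 h at room temperature, readout 45 min post-stimulation / Measured by: membrane potential fluorescence / Read-out: % inhibition of NPY effect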
NPY-Y2 antag: NPY-Y2 receptor antagonists, primary screen, cell-based; Neuropeptide Y receptor type 2 (Homo sapiens), P49146; NPY-Y2 expressing cells, antagonist mode; inhibition, % at 2.7 µM; 140,000 compounds, 0.99% hits; AID 793, 2007;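 further: 0% = vehicle with agonist challenge and 100% = reference antagonist with challenge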
NPY-Y1 ant conf: NPY-Y1 receptor antagonists, retest of hits, confirmation, HEK293-CNG cells, membrane potential fluorescence, triplicate; shares compounds with NPY-Y1 antag; cAMP; NPY challenge against isoproterenol-raised cAMP; inhibition, % at 3.6 µM; 1,200 compounds, 21% hits; AID 1254, 2008; in the data active means inhibition above about 20%;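 further: 0% = vehicle with agonist plus stimulus and 100% = stimulus alone without agonist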
NPY2 antag ctr: NPY-Y2 receptor antagonists, selectivity check, confirmation, counter-screen for NPY-Y1 antagonist project, HEK293-CNG cells, membrane potential fluorescence, triplicate. shares compounds with NPY-Y1 antag. 1,200 compounds, 28% hits. antagonism; cells given NPY, then isoproterenol. inhibition, % at 3.6 µM;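 further: 0% = DMSO with agonist challenge and 100% = reference antagonist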
* hit, by the source's call; x = no result shown. Unless noted, no stated cut-off is given here; in the data, active means inhibition above about 17%; inactive means the rest.

SMILES	NPY1 pot ag	NPY2 pot ag	NPY-Y1 antag	NPY-Y2 antag	NPY-Y1 ant conf	NPY2 antag ctr
CCC(C)(C)n1nnnc1CN(Cc1ccco1)Cc1cc2cc3c(cc2[nH]c1=O)OCO3	-27	1	4	4	x	x
O=C(CCC(=O)Nc1nnc(C2CCCCC2)s1)NCc1ccccc1	-19	12	x	x	x	x
Cc1ccsc1C(=O)C1CCCN(Cc2cc(F)ccc2-n2cccn2)C1 (stereo not given)	-22	-34	30*	x	8	12
CC(NC(=O)COC(=O)CCNC(=O)c1ccco1)C12CC3CC(CC(C3)C1)C2 (stereo not given)	-31	-25	20*	4	22*	27*
COc1ccc(CC(=O)Nc2c3c(nn2-c2cccc(Cl)c2)CS(=O)(=O)C3)cc1	6	6	14	8	x	x
Cc1ccccc1Oc1cc(NC(=O)CCCn2nc(C)c([N+](=O)[O-])c2C)cc([N+](=O)[O-])c1	16	22	-6	1	x	x
COC(=O)c1ccc(Cn2cnc3c(cnn3-c3ccc(C)c(C)c3)c2=O)o1	-20	-17	27*	17	12	9
N=c1n(Cc2ccc(Cl)cc2)c2ccccc2n1CC(O)COc1ccccc1 (stereo not given)	-9	-26	41*	x	26*	22*
O=C(Cn1c(C(=O)N2CCN(C3CCCCC3)CC2)cc2sccc21)c1ccccc1	-35	-36	22*	15	10	8
CCOc1ccc(C(C)=O)cc1CSc1nnc(-c2cccs2)n1CC1CCCO1 (stereo not given)	-21	-29	27*	5	6	5
O=C(COc1ccc(Cl)cc1)Nc1nnc(C2=COCCO2)o1	-19	-32	22*	x	10	7
CCOc1ccc(-c2cc(CCCC(=O)Nc3cccc(OC)c3)no2)cc1	-12	-13	21*	8	11	21*
C=C(C)Cn1c(C)cc(C)c(S(=O)(=O)c2cccc(C)c2)c1=O	1	0	3	x	x	x
Clc1ccc(CNc2nc(CN3CCOCC3)nc3scc(-c4ccccc4)c23)cc1	-43	-23	22*	13	22*	18*
CCOc1cc(/C=N/n2nnnc2N)ccc1OCc1c(C)no[n+]1[O-]	0	-22	21*	7	9	9
Cc1ccc(NC(=O)N2CCCC2C(=O)NCC2CCCO2)cc1 (stereo not given)	2	-5	2	x	x	x
Cc1cc(=O)oc2cc(OCc3nnc(-c4ccccc4Br)o3)ccc12	-6	-5	26*	13	4	8
Cc1csc(NC(=O)c2cc(-c3ccccc3)nc3ccccc23)n1	-105	-30	22*	13	19	12
O=C(COC(=O)CSc1ccc2ccccc2c1Br)NC1CC1	-38	-31	25*	x	15	12
CN1CCN(c2ccccc2NC(=O)COc2ccccc2)CC1	-26	2	21*	12	6	7
CC(C)CCNc1nc(-c2ccco2)c2c(c1C#N)CCCC2	-34	-23	22*	5	1	5
Cc1ccc(N2C(=O)CC(Nc3ccc(Cl)c(S(=O)(=O)N(C)C)c3)C2=O)c(C)c1 (stereo not given)	-8	8	-1	x	x	x
COc1cc([N+](=O)[O-])ccc1NC(=O)COC(=O)c1ccc(NC(N)=O)cc1	-14	1	x	x	x	x
C=CCNC(=O)CSc1nnc(C(CC)N(C)C)n1C1CCCCC1 (stereo not given)	20	12	x	x	x	x
COc1ccc(-n2c(-c3ccc(Cl)cc3)c[n+]3c2CCc2ccccc2-3)cc1	-8	-6	23*	x	24*	11
SMILES	NPY1 pot ag	NPY2 pot ag	NPY-Y1 antag	NPY-Y2 antag	NPY-Y1 ant conf	NPY2 antag ctr
COc1ccc(-c2nnc(SCc3ccccc3F)o2)cc1	-20	-4	22*	6	9	11
O=C(COc1c(CO)cc(Br)cc1CO)NC1CCCc2ccccc21 (stereo not given)	-5	16	4	x	x	x
O=C(CN1CCN(Cc2ccc(Cl)cc2)CC1)N/N=C/c1cccs1	-10	6	x	x	x	x
Cn1c(C(=O)N(Cc2ccccc2)Cc2cccs2)cc2sccc21	-25	-18	21*	7	6	5
COc1ccc2c(OC)cc(=O)n(C)c2c1	-4	6	4	0	x	x
COc1ccc(/C(N)=N/OC(=O)COc2ccccc2Cl)cc1	-30	-6	8	7	x	x
CC(C)CN(CC(C)C)CC(O)COc1ccc([N+](=O)[O-])cc1 (stereo not given)	-12	-9	8	6	x	x
O=C(O)CCCCCNC(=O)Cn1nnc2ccccc2c1=O	12	-4	x	x	x	x
Cn1c(COc2nnc(-c3ccc(Cl)cc3)c3ccccc23)nc2ccccc21	3	13	39*	1	1	-1
CCOc1ccc(NC(=S)N(CC)Cc2ccccc2)cc1	1	3	-3	x	x	x
O=C(OCCN1C(=O)c2cccc3c(N4CCOCC4)ccc(c23)C1=O)c1ccc(Cl)cc1Cl	-6	7	0	10	x	x
Clc1ccccc1-c1nnc2sc(C3COc4ccccc4O3)nn12 (stereo not given)	-61	-13	5	3	x	x
Cc1noc(C)c1COC(=O)c1cnc(Cl)c(Cl)c1	26	2	-11	x	x	x
Cc1ccc(Cl)cc1NC(=O)COC(=O)c1ccccc1O	-11	-2	x	x	x	x
Cc1cc(N/N=C2/CCCc3ccccc32)nc2ccccc12	-37	-23	29*	x	32*	29*
CCOC(=O)C1(Cc2ccc(OC)cc2)CCN(C(=O)CN2CCCCC2=O)CC1	9	-13	4	x	x	x
CC(C)(C)NC(=O)c1oc2ccccc2c1COc1ccccc1	-47	-7	28*	13	26*	14
COc1ccc(Cn2c(SCC#N)nc3ccc(N4CCOCC4)cc3c2=O)cc1	-2	-6	0	x	x	x
Nc1nc(CN2CCN(c3ccccc3)CC2)nc(N2CCCc3ccccc32)n1	-38	-17	22*	13	8	8
CCOC(=O)C1(CC2CCCCO2)CCN(Cc2cc(F)ccc2-n2cccn2)CC1 (stereo not given)	-2	-16	25*	x	18	7
CCCN1CNC(=S)N(c2ccccc2OCC)C1	13	-1	4	3	x	x
O=C(Nc1ccc2c(c1)OCO2)c1cc(-c2cccnc2)nc2ccccc12	-14	-17	7	x	x	x
COC(=O)c1ccccc1NC(=O)c1cc(OC)cc(OC)c1	-28	-7	21*	4	9	12
COc1ccccc1N1CCN(/N=C/C(Cl)=C/c2ccccc2)CC1	9	-10	x	x	x	x
CCCCCCC(=O)Nc1nc(C)c(-c2csc(Nc3ccccc3OC)n2)s1	5	3	32*	12	10	6
COc1cccc2cc(-c3nc(-c4cccs4)cs3)c(=O)oc12	-29	-20	0	-2	x	x
